Experiments:
[1] = target: Angiotensin-converting enzyme (Bos taurus) (UniProt P12820); assay: Inhibitory activity of compound at 1*10e-4 M against Angiotensin I converting enzyme (ACE) from bovine kidney
[2] = target: Angiotensin-converting enzyme (Homo sapiens, UniProt P12821); assay: Inhibitory activity against Angiotensin I converting enzyme (ACE) from human blood serum
Neprilysin [3] = target: T1, Neprilysin (Rattus norvegicus, UniProt P07861); assay: Inhibitory activity against neutral endopeptidase (NEP) from rat cortex brain membrane
T1 sequence (P07861 whole entry): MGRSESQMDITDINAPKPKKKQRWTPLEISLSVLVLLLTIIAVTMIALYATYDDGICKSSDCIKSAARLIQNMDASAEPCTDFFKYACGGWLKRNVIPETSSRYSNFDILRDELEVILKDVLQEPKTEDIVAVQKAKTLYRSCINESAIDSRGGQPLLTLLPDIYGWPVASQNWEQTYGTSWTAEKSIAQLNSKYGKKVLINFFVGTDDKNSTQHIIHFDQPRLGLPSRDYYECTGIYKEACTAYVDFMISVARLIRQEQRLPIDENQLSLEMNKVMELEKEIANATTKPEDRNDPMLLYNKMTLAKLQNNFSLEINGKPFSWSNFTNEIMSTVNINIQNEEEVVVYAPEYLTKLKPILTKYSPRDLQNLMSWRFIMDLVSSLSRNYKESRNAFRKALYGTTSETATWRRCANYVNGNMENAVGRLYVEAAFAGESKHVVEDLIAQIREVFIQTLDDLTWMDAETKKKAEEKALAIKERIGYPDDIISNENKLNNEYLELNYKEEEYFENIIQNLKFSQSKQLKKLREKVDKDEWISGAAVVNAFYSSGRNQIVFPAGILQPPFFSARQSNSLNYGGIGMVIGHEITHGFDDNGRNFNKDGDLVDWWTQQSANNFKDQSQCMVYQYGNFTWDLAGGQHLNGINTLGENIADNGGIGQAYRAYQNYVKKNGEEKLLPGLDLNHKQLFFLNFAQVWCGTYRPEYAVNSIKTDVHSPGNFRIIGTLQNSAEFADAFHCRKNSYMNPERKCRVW
Outline: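 Rat cortex brain membrane suspension in 50 mM Tris-HCl pH 7.5, with six to eight inhibitor concentrations (10^-2 to 10^-6 M). Preincubated 20 min at 37 °C, then Suc-Ala-Ala-Phe-MCA (20 µM final) added for 120-180 min at 37 °C; stopped with pH 4.0 acetate. Released 4-methylcoumarinyl-7-amine read at Ex 383/Em 455 nm; % inhibition versus control; IC50.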

[4] = target: T2, Angiotensin-converting enzyme (Rattus norvegicus, UniProt P47820); assay: Inhibitory activity against Angiotensin I converting enzyme (ACE) from rat cortex brain membrane
T2 sequence (P47820 whole entry): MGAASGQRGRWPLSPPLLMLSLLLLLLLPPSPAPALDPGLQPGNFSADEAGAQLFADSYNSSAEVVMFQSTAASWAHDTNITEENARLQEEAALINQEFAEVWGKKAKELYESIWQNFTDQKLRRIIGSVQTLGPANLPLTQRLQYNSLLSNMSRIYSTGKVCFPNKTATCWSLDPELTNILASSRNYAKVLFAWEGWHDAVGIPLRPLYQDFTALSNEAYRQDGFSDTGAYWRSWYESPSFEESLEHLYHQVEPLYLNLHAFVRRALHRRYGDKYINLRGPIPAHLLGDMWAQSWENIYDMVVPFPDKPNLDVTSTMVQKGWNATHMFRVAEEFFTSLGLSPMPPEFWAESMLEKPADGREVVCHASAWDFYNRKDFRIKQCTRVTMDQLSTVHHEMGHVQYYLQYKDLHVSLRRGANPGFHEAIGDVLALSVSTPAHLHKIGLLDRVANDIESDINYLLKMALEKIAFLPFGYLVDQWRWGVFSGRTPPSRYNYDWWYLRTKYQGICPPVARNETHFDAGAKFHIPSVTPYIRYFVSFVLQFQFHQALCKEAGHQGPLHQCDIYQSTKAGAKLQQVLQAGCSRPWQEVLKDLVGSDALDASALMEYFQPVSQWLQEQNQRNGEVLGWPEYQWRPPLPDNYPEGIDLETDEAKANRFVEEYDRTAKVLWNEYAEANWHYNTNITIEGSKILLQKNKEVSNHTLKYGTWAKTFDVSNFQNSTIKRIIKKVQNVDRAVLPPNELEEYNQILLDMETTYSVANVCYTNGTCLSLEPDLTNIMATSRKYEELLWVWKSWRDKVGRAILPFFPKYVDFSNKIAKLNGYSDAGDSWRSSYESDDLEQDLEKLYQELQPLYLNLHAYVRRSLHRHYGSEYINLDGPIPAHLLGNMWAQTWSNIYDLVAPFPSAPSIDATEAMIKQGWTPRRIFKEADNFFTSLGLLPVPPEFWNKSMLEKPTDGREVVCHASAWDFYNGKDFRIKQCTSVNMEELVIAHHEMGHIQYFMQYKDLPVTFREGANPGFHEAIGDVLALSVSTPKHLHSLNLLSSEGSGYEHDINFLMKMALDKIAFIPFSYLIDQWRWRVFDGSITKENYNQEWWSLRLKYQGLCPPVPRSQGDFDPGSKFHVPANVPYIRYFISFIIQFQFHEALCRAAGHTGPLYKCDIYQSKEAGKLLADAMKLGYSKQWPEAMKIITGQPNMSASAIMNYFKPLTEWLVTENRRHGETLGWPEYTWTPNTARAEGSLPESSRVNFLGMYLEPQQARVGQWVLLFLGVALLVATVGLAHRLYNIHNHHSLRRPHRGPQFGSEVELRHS
Outline: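 Enzyme source was human serum (diluted 1:5) or rat cortex brain membrane suspension, in 70 mM potassium phosphate pH 8.3 with 300 mM NaCl. Compound (10^-3 to 10^-8 M) preincubated 20 min at 37 °C, then 25 µM Hip-His-Leu added for 120 min; stopped with NaOH.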

Neprilysin [5] = target: Neprilysin (Homo sapiens, UniProt P08473); assay: Inhibitory activity against neutral endopeptidase (NEP) from human blood serum
Outline: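 Human serum (diluted 1:5) as enzyme source, with the test compound at six to eight concentrations from 10^-2 to 10^-6 M, in 50 mM Tris-HCl pH 7.5. Preincubated 20 min at 37 °C. Suc-Ala-Ala-Phe-MCA added (20 µM final) and incubated 120-180 min at 37 °C. Stopped with 20 mM sodium acetate pH 4.0. Released 4-methylcoumarinyl-7-amine read at Ex 383/Em 455 nm. Percent inhibition taken against the no-inhibitor control; IC50 derived.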

Sequence of Angiotensin-converting enzyme (Homo sapiens, UniProt P12821) (P12821 whole entry): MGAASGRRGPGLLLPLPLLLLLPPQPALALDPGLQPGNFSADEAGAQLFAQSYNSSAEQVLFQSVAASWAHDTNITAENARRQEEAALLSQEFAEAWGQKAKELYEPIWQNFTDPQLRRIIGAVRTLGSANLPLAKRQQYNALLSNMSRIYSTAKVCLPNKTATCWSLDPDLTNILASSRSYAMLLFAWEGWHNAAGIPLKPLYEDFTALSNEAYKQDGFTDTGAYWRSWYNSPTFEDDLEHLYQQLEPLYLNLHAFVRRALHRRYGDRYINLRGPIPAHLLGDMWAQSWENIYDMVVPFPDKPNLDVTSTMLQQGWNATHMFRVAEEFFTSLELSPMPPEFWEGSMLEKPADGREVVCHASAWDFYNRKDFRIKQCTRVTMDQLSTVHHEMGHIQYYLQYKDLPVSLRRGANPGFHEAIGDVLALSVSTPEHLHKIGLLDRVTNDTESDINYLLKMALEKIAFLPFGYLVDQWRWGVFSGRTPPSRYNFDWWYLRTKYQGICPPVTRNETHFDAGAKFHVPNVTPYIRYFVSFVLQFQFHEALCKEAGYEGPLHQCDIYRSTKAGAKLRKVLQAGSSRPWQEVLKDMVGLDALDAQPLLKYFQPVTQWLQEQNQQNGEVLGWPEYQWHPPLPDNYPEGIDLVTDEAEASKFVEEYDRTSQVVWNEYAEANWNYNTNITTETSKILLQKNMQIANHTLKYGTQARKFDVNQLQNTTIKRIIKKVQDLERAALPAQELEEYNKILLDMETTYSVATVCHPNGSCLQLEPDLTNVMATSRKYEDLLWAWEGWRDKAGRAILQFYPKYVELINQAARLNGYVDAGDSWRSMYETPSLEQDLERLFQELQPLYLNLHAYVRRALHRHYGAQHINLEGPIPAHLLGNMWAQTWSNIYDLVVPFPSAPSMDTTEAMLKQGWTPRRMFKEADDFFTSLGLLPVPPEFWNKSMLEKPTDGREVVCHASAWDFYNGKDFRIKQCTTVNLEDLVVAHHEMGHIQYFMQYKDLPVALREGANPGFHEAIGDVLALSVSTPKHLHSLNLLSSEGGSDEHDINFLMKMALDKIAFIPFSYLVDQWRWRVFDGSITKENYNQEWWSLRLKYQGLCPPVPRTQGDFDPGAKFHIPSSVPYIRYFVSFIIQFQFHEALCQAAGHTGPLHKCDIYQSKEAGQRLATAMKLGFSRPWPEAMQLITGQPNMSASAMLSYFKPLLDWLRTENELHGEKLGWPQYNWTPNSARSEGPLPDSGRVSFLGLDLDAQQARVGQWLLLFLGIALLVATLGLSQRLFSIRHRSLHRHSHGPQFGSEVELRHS
Sequence of Neprilysin (Homo sapiens, UniProt P08473) (P08473 whole entry): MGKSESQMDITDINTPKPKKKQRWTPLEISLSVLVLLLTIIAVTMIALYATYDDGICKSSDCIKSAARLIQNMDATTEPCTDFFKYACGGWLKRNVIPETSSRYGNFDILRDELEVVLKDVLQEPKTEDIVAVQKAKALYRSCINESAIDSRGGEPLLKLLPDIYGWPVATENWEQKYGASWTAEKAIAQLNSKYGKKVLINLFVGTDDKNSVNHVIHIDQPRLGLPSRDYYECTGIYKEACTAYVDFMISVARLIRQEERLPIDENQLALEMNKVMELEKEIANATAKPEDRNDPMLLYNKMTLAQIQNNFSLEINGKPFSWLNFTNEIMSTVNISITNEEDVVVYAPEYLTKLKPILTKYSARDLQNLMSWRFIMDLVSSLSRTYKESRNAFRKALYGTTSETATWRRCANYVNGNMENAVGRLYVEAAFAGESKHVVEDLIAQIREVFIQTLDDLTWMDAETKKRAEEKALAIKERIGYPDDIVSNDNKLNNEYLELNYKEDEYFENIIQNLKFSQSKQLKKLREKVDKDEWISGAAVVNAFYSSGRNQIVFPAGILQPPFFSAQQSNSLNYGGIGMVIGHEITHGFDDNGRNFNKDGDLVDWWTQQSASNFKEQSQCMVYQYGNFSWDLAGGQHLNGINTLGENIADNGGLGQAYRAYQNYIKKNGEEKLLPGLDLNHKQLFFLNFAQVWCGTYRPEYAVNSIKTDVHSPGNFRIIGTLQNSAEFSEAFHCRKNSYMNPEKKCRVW
Sequence of Angiotensin-converting enzyme (Bos taurus) (P12820 whole entry, looked up): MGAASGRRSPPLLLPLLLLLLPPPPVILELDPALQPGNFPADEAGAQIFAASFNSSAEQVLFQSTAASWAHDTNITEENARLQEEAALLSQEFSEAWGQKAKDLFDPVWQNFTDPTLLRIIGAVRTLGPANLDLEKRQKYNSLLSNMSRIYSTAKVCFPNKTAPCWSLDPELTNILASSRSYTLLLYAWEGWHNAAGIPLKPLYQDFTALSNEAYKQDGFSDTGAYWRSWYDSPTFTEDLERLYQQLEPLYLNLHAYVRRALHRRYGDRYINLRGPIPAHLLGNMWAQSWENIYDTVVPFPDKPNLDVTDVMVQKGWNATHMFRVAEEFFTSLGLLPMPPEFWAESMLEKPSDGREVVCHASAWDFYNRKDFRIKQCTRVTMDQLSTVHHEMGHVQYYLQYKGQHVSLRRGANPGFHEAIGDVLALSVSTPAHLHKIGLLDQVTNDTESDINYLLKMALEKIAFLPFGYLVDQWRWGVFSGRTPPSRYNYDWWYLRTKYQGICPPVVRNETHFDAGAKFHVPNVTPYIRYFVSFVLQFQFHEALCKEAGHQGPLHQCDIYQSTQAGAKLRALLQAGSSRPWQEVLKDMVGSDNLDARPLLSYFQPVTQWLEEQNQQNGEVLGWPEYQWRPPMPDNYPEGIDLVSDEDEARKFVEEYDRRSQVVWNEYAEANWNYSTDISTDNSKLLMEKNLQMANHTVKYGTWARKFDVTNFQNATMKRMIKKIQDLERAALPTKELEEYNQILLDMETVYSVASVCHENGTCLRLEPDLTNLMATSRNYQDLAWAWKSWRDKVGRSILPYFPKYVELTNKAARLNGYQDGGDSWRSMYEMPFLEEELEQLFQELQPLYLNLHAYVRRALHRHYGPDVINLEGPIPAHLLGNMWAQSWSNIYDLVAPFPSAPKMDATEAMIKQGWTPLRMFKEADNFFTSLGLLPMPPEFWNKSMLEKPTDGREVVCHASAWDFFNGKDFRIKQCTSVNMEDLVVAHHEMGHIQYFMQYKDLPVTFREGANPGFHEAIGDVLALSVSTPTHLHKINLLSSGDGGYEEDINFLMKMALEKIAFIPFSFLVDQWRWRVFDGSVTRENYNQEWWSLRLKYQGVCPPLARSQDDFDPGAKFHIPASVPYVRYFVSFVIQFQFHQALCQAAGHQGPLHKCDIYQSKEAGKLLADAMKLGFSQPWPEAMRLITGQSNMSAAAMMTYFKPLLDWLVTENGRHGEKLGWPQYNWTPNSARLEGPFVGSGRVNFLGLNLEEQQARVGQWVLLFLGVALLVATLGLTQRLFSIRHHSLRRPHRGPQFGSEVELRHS

| Compound | IC50 [2] [µM] | IC50 (Neprilysin [3]) [µM] | IC50 [4] [µM] | IC50 (Neprilysin [5]) [µM] | inhibition [1] [%] |
| --- | --- | --- | --- | --- | --- |
| O=C(O)CCCNCP(=O)(O)CCc1ccccc1 | 100 | 2000 | 100 | – | 18 |
| CC(C)C[C@H](NP(=O)(O)O[C@@H]1O[C@@H](C)[C@H](O)[C@@H](O)[C@H]1O)C(=O)N[C@@H](Cc1c[nH]c2ccccc12)C(=O)O [PHOSPHORAMIDON] | – | 0.2 | – | 0.1 | – |
| CC1CCCC(C(=O)O)N1C(=O)CCS (configuration not stated) | 0.02 | 2000 | 0.1 | – | – |

Now from value to compound, other results behind:

| IC50 [2] [µM] | IC50 (Neprilysin [3]) [µM] | IC50 [4] [µM] | IC50 (Neprilysin [5]) [µM] | Compound | inhibition [1] [%] |
| --- | --- | --- | --- | --- | --- |
| 2 | 200 | 1 | 20 | CC(=O)SCC(C)C(=O)Nc1ccccc1 (configuration not stated) | – |
| 200 | 200 | 100 | 20 | CC(=O)SCC(C)C(=O)NCc1ccccc1 (configuration not stated) | – |

From ChEMBL document CHEMBL1145855, “Computer-aided selection of potential antihypertensive compounds with dual mechanism of action” (J Med Chem, 2003)
